High-throughput results deposited in PubChem BioAssay by The Scripps Research Institute Molecular Screening Center.
NPY-Y1 antag = NPY-Y1 (human) receptor antagonism; hit rate 1% among 200,000; HEK293-CNG Y1 cells, membrane potential fluorescence; NPY at EC95, then isoproterenol; P25929; inhibition, % at 3.6 µM; AID 1040;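 active = inhibition above the campaign mean inhibition of all tested compounds plus 3 SD, cut at about 20% in these data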;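 also: 0% = DMSO wells given NPY plus isoproterenol and 100% = isoproterenol alone without NPY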
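Material: HEK293 Y1/CNG channel cell line | Also added: NPY (25 nM), isoproterenol (1 µM), Ro 20-1724 (25 µM) | Compound: One concentration, 3.6 µM, in 0.4% DMSO | Schedule: 3 h dye uptake, 1 h room-temperature compound, 45 min post-isoproterenol | Signal: Membrane-potential fluorescent dye readout | Read-out: % inhibition of NPY effect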
NPY-Y1 PAM-ag = potentiators or agonists of human neuropeptide Y receptor Y1; activation, % at 3.6 µM; NPY-Y1 expressing cells, potentiator/agonist activation; P25929; AID 1304; hit rate 0.37% among 220,000; in the data active = activation above about 33%, passing the limit was not always enough;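 also: cells stimulated with NPY at EC10 then isoproterenol at EC100; 0% = low agonist plus stimulus and 100% = saturating agonist plus stimulus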
NPY2 pot ag = human NPY-Y2 potentiation or agonism, primary screen. hit rate 0.45% among 220,000. activation, % at 3.6 µM. P49146. cells expressing NPY-Y2, potentiator/agonist read-out; in the data active = activation above about 27%;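 also: cells stimulated with NPY near EC25 plus isoproterenol at EC100; 0% = vehicle plus submaximal agonist and 100% = vehicle plus saturating agonist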
Target sequence (P49146 whole entry, looked up): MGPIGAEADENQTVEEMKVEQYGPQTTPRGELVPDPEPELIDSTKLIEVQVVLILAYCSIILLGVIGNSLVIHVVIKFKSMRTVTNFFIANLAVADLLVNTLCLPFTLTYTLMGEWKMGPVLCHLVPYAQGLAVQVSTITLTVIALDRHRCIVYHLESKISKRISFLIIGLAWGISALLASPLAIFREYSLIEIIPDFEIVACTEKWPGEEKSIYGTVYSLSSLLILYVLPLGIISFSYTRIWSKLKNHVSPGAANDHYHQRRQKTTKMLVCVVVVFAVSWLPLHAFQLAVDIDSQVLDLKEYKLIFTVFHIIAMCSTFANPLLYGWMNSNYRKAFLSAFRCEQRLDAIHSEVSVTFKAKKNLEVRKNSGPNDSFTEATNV
NPY-Y2 antag = NPY-Y2 (human) receptor antagonism | inhibition, % at 2.7 µM | NPY-Y2 expressing cells, antagonist mode | hit rate 0.99% among 140,000 | AID 793 | P49146; in the data active = inhibition above about 17%;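 also: 0% = vehicle with agonist challenge and 100% = reference antagonist with challenge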
NPY-Y1 confirm = human NPY-Y1 potentiation or agonism, confirmation; shares compounds with NPY-Y1 PAM-ag; cell-based NPY-Y1 potentiator/agonist assay; activation, % at 3.6 µM; hit rate 20% among 280; in the data active = activation above about 45%;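 also: cells challenged with NPY at its EC10 plus isoproterenol stimulus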
NPY-Y2 counter = potentiates or activates NPY-Y2, counter-screen for NPY-Y1 hits. shares compounds with NPY-Y1 PAM-ag. HEK293-CNG cells, membrane-potential fluorescence (FLIPR), 1536-well. activation, % at 3.6 µM. hit rate 20% among 280. AID 1649; in the data active = activation above about 33%
NPY-Y1 ag = activates human NPY-Y1, counter-screen for NPY-Y1 potentiators | shares compounds with NPY-Y1 PAM-ag | HEK293 Y1-CNGC, membrane potential fluorescence, agonist mode | activation, % at 3.6 µM | hit rate 50% among 280 | AID 1697;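 active = percent activation above the mean of DMSO-only control wells plus 3 SD of those wells, cut at about 18% in these data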;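 also: cells challenged with isoproterenol plus Ro 20-1724 with no NPY in test wells; Y1 agonism lowers isoproterenol-driven cAMP and reduces probe fluorescence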
NPY-Y2 ag = human NPY-Y2 agonism as NPY-Y1 counter-screen. activation, % at 3.6 µM. hit rate 67% among 280. shares compounds with NPY-Y1 PAM-ag. HEK293 Y2-CNGC, membrane potential fluorescence, agonist mode;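 active = activation above the solvent-only control wells' mean plus 3 SD, cut at about 11% in these data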;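 also: 0% = DMSO with isoproterenol and 100% = 40 nM NPY maximal response; agonism lowers cAMP so well fluorescence drops in active wells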
CNGC counter = counter-screen for NPY-Y1 potentiators or agonists: CNG channel inhibitors | HEK293-CNG parental, isoproterenol cAMP, membrane potential fluorescence | hit rate 42% among 280 | inhibition, % at 3.6 µM | shares compounds with NPY-Y1 PAM-ag;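 active = inhibition above the mean of stimulated solvent-only control wells plus 3 SD, cut at about 22% in these data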;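 also: 0% = isoproterenol-stimulated DMSO wells and 100% = unstimulated DMSO wells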
* marks the source's active call; other numbers are inactive results; nt = no result given. Compounds with a hit are over-represented: about 1.9% of the library has one in this group of screens.

SMILES	NPY-Y1 antag	NPY-Y1 PAM-ag	NPY2 pot ag	NPY-Y2 antag	NPY-Y1 confirm	NPY-Y2 counter	NPY-Y1 ag	NPY-Y2 ag	CNGC counter
COc1cc2c(cc1NC(=O)C(C)OC(=O)C1CC(=O)N(Cc3ccco3)C1)oc1ccccc12 (stereo not given)	-9.7	123.9*	6.4	-2.7	5.7	8.0	12.4	15.9*	14.7
O=C(CCC(=O)c1ccccc1)NCc1ccccc1	nt	-8.5	-5.7	nt	nt	nt	nt	nt	nt
O=C(C1CCN(Cc2ccc(F)cc2)CC1)N(CCO)Cc1ccccc1	3.1	-15.5	2.9	3.1	nt	nt	nt	nt	nt
O=[N+]([O-])c1ccc(/C=C/C2=NN(c3ccccc3)C(c3ccco3)C2)o1 (stereo not given)	-5.8	36.2*	22.5	nt	60.5*	45.0*	56.0*	57.9*	45.2*
O=C(c1cc(COc2ccc(F)cc2Cl)on1)N1CCCC(c2ccccc2)C1 (stereo not given)	5.3	2.3	-4.5	nt	nt	nt	nt	nt	nt
O=C(c1ccc2c3c(cccc13)CC2)C1CCCN(Cc2ccncc2)C1 (stereo not given)	1.3	77.4*	2.3	nt	-26.8	-4.0	-32.8	-6.5	-7.1
CN1CCN(c2ccccc2NC(=O)c2ccc(N3CCCC3)c([N+](=O)[O-])c2)CC1	11.0	2.5	8.7	nt	nt	nt	nt	nt	nt
CCS(=O)(=O)c1cc([N+](=O)[O-])c(Sc2ccccc2NC(C)=O)s1	nt	-23.1	-14.5	nt	nt	nt	nt	nt	nt
Clc1ccc(-[n+]2c(-c3cccc(Br)c3)[nH]c3nc4ccccc4nc32)cc1	nt	51.2*	6.9	nt	49.8*	46.9*	4.6	36.4*	5.6
O=C1c2cccc3cccc(c23)C(=O)N1CCN1CCN(CC(O)COCc2ccc(Cl)cc2)CC1 (stereo not given)	2.7	37.2*	29.1	3.0	41.3	45.7*	30.6*	57.2*	47.4*
Cc1nc(C(=O)NC(C)C)nn1-c1cc(Cl)cc(Cl)c1	-0.8	6.1	2.9	nt	nt	nt	nt	nt	nt
CC(=O)N(C(C)=O)N1C(=O)C2C3c4ccccc4C(c4ccccc43)C2C1=O (stereo not given)	-0.5	1.5	-2.3	nt	nt	nt	nt	nt	nt
CCCCC(=O)Nc1ccc(C(=O)Nc2ccc(S(=O)(=O)Nc3ccc(C)cc3)cc2)cc1	-11.4	59.5*	21.5	-5.4	19.9	15.6	10.3	16.5*	14.9
CCNC(=O)c1cc(Br)ccc1Cl	-2.1	50.5*	-10.1	0.0	6.1	3.1	-0.2	7.9	8.8
O=C(c1nc2ccccn2c1CNCCOc1cccnc1)N1CCOCC1	1.7	-2.3	-14.0	nt	nt	nt	nt	nt	nt
O=C(CN1C(=O)NC(c2ccccc2)(c2ccccc2)C1=O)c1c[nH]c2ccccc12	-7.7	39.6*	27.8	nt	36.4	27.8	33.7*	21.3*	29.2*
COc1cc(-c2nnc(SCC3(c4ccccc4)OCCO3)o2)cc(OC)c1OC	2.9	-23.1	-17.1	3.6	nt	nt	nt	nt	nt
COc1ccc(-c2noc(COc3ccc4c(c3)OCO4)n2)cc1	10.9	-8.2	0.4	16.3	nt	nt	nt	nt	nt
COc1ccccc1NC(=O)Nc1ccc(-n2ccc(C(F)(F)F)n2)cc1	nt	54.5*	32.4	nt	64.8*	49.1*	55.2*	37.7*	36.3*
Oc1ccccc1-c1nc2c3ccccc3c3ccccc3c2[nH]1	nt	50.3*	30.4	nt	35.9	27.9	37.2*	34.3*	38.9*
CCOC(=O)C1CCN(C2=C(NS(=O)(=O)c3ccc(Cl)cc3)C(=O)c3ccccc3C2=O)CC1	nt	54.9*	35.1	nt	71.8*	57.4*	69.8*	65.3*	56.8*
O=C(Nc1ccc(F)cc1)C1C2CCC3C(CCC21)C3(Cl)Cl (stereo not given)	nt	51.6*	7.8	nt	16.8	9.8	0.2	-0.9	20.2
COc1cccc(C(=O)NC(=O)Nc2cc(C)[nH]n2)c1	nt	75.6*	-11.4	nt	-5.7	-4.6	-4.2	3.8	-2.3
CCOC(=O)C1=C(c2ccccc2)NC(=O)NC1c1cc(Br)c(O)c(OC)c1 (stereo not given)	-3.3	42.0*	11.5	nt	0.0	3.1	-2.9	1.0	-2.0
